# Experimental data taken from ChEMBL document CHEMBL1132564, “Antitumor benzothiazoles. 7. Synthesis of 2-(4-acylaminophenyl)benzothiazoles and investigations into the role of acetylation in the antitumor activities of the parent amines” (J Med Chem, 1999).
# Experiments:
# MCF7 = experiment: In vitro antitumor activity against MCF-7 carcinoma cell line.; assay type: functional, cell-based; conditions: Homo sapiens
# How it was run: (§1)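 MTT assay, 7-day format: 250–300 cells/well, adhered 24 h drug-free, then compound 1 pM–100 μM (n = 8), final DMSO <0.25%; RPMI 1640/10% FCS, 37 °C, 5% CO2. MTT added after exposure, 4 h, formazan dissolved in DMSO–glycine (4:1), absorbance 550 nm.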
# MDA-MB-468 = experiment: In vitro antitumor activity against MDA-468 carcinoma cell line.; assay type: functional, cell-based; conditions: Homo sapiens; how it was run: as §1
# 786-0 = experiment: In vitro antitumor activity against Renal cancer 786-0 cell lines by 6-day assay; assay type: functional; conditions: Homo sapiens, 786-0, 144 h
# How it was run: (§2)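 NCI 60-cell-line panel, sulforhodamine B protein stain. Seeding density set per line's growth; 24 h drug-free incubation, then test agent at five 10-fold dilutions up to 10^-4 M for 6 days of exposure. Growth inhibition derived from change in protein-stain optical density; log GI50 reported.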
# A498 = experiment: In vitro antitumor activity against Renal cancer A498 cell lines by 6-day assay; assay type: functional; conditions: Homo sapiens, A498, 144 h; how it was run: as §2
# A549 = experiment: In vitro antitumor activity against Non-small cell lung cancer A549/ATCC cell lines by 6-day assay; assay type: functional; conditions: Homo sapiens, A549, 144 h; how it was run: as §2
# ACHN = experiment: In vitro antitumor activity against Renal cancer ACHN cell lines by 6-day assay; assay type: functional; conditions: Homo sapiens, 144 h; how it was run: as §2
# CAKI-1 = experiment: In vitro antitumor activity against Renal cancer CAKI-1 cell lines by 6-day assay; assay type: functional; conditions: Homo sapiens, CAKI-1, 144 h; how it was run: as §2
# CCRF-CEM = experiment: In vitro antitumor activity against Leukemia CCRF-CEM cell lines by 6-day assay; assay type: functional; conditions: Homo sapiens, 144 h; how it was run: as §2
# BT-549 = experiment: In vitro antitumor activity against Breast cancer BT-549 cell lines by 6-day assay; assay type: functional; conditions: Homo sapiens, BT-549, 144 h; how it was run: as §2
# COLO 205 = experiment: In vitro antitumor activity against colon cancer COLO 205 cell lines by 6-day assay; assay type: functional; conditions: Homo sapiens, COLO 205, 144 h; how it was run: as §2
# EKVX = experiment: In vitro antitumor activity against Non-small cell lung cancer EKVX cell lines by 6-day assay; assay type: functional; conditions: Homo sapiens, 144 h; how it was run: as §2
# HCT-15 = experiment: In vitro antitumor activity against colon cancer HCT-15 cell lines by 6-day assay; assay type: functional; conditions: Homo sapiens, HCT-15, 144 h; how it was run: as §2
# HL-60 = experiment: In vitro antitumor activity against Leukemia HL-60(TB) cell lines by 6-day assay; assay type: functional; conditions: Homo sapiens, HL-60, 144 h
# How it was run: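 NCI 60-line panel screen using a sulforhodamine B protein-stain read-out. Seeding density is set by each line's growth. After a 24-h drug-free period, compound is added at five 10-fold dilutions up to 10^-4 M. Exposure lasts 6 days, and growth inhibition (GI50) is taken from the change in stain optical density.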
# HCT-116 = experiment: In vitro antitumor activity against colon cancer HCT116 cell lines by 6-day assay; assay type: functional; conditions: Homo sapiens, HCT-116, 144 h; how it was run: as §2
# HCC 2998 = experiment: In vitro antitumor activity against colon cancer HCC2998 cell lines by 6-day assay; assay type: functional; conditions: Homo sapiens, HCC 2998, 144 h; how it was run: as §2
# HT-29 = experiment: In vitro antitumor activity against colon cancer HT-29 cell lines by 6-day assay; assay type: functional; conditions: Homo sapiens, HT-29, 144 h; how it was run: as §2
# HOP-92 = experiment: In vitro antitumor activity against Non-small cell lung cancer HOP92 cell lines by 6-day assay; assay type: functional; conditions: Homo sapiens, HOP-92, 144 h; how it was run: as §2
# IGROV-1 = experiment: In vitro antitumor activity against Ovarian cancer IGROV1 cell lines by 6-day assay; assay type: functional; conditions: Homo sapiens, IGROV-1, 144 h; how it was run: as §2
# KM12 = experiment: In vitro antitumor activity against colon cancer KM12 cell lines by 6-day assay; assay type: functional; conditions: Homo sapiens, KM12, 144 h; how it was run: as §2
# M14 = experiment: In vitro antitumor activity against melanoma M14 cell lines by 6-day assay; assay type: functional; conditions: Homo sapiens, M14, 144 h; how it was run: as §2
# MDA-N = experiment: In vitro antitumor activity against Breast cancer MDA-N cell lines by 6-day assay; assay type: functional; conditions: Homo sapiens, 144 h; how it was run: as §2
# MDA-MB-435 = experiment: In vitro antitumor activity against Breast cancer MDA-MB-435 cell lines by 6-day assay; assay type: functional; conditions: Homo sapiens, MDA-MB-435, 144 h; how it was run: as §2
# MOLT-4 = experiment: In vitro antitumor activity against Leukemia MOLT-4 cell lines by 6-day assay; assay type: functional; conditions: Homo sapiens, MOLT-4, 144 h; how it was run: as §2
# OVCAR-8 = experiment: In vitro antitumor activity against Ovarian cancer OVCAR-8 cell lines by 6-day assay; assay type: functional; conditions: Homo sapiens, OVCAR-8, 144 h; how it was run: as §2
# NCI [1] = experiment: In vitro antitumor activity against carcinoma cell lines by 6-day assay; assay type: functional, Homo sapiens; how it was run: as §2
# NCI [2] = experiment: In vitro antitumor activity against carcinoma cell lines by 2-day assay; assay type: functional, Homo sapiens
# How it was run: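 NCI panel sulforhodamine B assay: line-specific seeding, 24 h drug-free, then five 10-fold dilutions (top 10^-4 M) for 2 days; growth inhibition from protein-stain optical density change; mean log GI50 across panel.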
# NCI-H23 = experiment: In vitro antitumor activity against Non-small cell lung cancer NCI-H23 cell lines by 6-day assay; assay type: functional; conditions: Homo sapiens, NCI-H23, 144 h; how it was run: as §2
# OVCAR-5 = experiment: In vitro antitumor activity against Ovarian cancer OVCAR-5 cell lines by 6-day assay; assay type: functional; conditions: Homo sapiens, OVCAR-5, 144 h; how it was run: as §2
# RPMI-8226 = experiment: In vitro antitumor activity against Leukemia RPMI-8226 cell lines by 6-day assay; assay type: functional; conditions: Homo sapiens, RPMI-8226, 144 h; how it was run: as §2
# SNB-19 = experiment: In vitro antitumor activity against CNS cancer SNB-19 cell lines by 6-day assay; assay type: functional; conditions: Homo sapiens, SNB-19, 144 h; how it was run: as §2
# SN12C = experiment: In vitro antitumor activity against Renal cancer SN12C cell lines by 6-day assay; assay type: functional; conditions: Homo sapiens, 144 h; how it was run: as §2
# SF-295 = experiment: In vitro antitumor activity against CNS cancer SF-295 cell lines by 6-day assay; assay type: functional; conditions: Homo sapiens, SF-295, 144 h; how it was run: as §2
# SW-620 = experiment: In vitro antitumor activity against colon cancer SW-620 cell lines by 6-day assay; assay type: functional; conditions: Homo sapiens, SW-620, 144 h; how it was run: as §2
# SK-MEL-5 = experiment: In vitro antitumor activity against melanoma SK-MEL-5 cell lines by 6-day assay; assay type: functional; conditions: Homo sapiens, SK-MEL-5, 144 h; how it was run: as §2
# SNB-75 = experiment: In vitro antitumor activity against CNS cancer SNB-75 cell lines by 6-day assay; assay type: functional; conditions: Homo sapiens, SNB-75, 144 h; how it was run: as §2
# SK-OV-3 = experiment: In vitro antitumor activity against Ovarian cancer SK-OV-3 cell lines by 6-day assay; assay type: functional; conditions: Homo sapiens, SK-OV-3, 144 h; how it was run: as §2
# SK-MEL-28 = experiment: In vitro antitumor activity against melanoma SK-MEL-28 cell lines by 6-day assay; assay type: functional; conditions: Homo sapiens, SK-MEL-28, 144 h; how it was run: as §2
# TK-10 = experiment: In vitro antitumor activity against Renal cancer TK-10 cell lines by 6-day assay; assay type: functional; conditions: Homo sapiens, TK-10, 144 h; how it was run: as §2
# UO-31 = experiment: In vitro antitumor activity against Renal cancer UO-31 cell lines by 6-day assay; assay type: functional; conditions: Homo sapiens, UO-31, 144 h; how it was run: as §2
# UACC-257 = experiment: In vitro antitumor activity against melanoma UACC-257 cell lines by 6-day assay; assay type: functional; conditions: Homo sapiens, UACC-257, 144 h; how it was run: as §2
# U-251 = experiment: In vitro antitumor activity against CNS cancer U251 cell lines by 6-day assay; assay type: functional; conditions: Homo sapiens, U-251, 144 h; how it was run: as §2
# UACC-62 = experiment: In vitro antitumor activity against melanoma UACC-62 cell lines by 6-day assay; assay type: functional; conditions: Homo sapiens, UACC-62, 144 h; how it was run: as §2
# NCI-H322M = experiment: In vitro antitumor activity against Non-small cell lung cancer NCI-H322M cell lines by 6-day assay; assay type: functional; conditions: Homo sapiens, 144 h; how it was run: as §2
# RXF 393 = experiment: In vitro antitumor activity against Renal cancer RXF393 cell lines by 6-day assay; assay type: functional; conditions: Homo sapiens, RXF 393, 144 h; how it was run: as §2
# SF-268 = experiment: In vitro antitumor activity against CNS cancer SF-268 cell lines by 6-day assay; assay type: functional; conditions: Homo sapiens, SF-268, 144 h; how it was run: as §2
# DU-145 = experiment: In vitro antitumor activity against Prostate cancer DU145 cell lines by 6-day assay; assay type: functional; conditions: Homo sapiens, DU-145, 144 h; how it was run: as §2
# K562 = experiment: In vitro antitumor activity against Leukemia K-562 cell lines by 6-day assay; assay type: functional; conditions: Homo sapiens, K562, 144 h; how it was run: as §2
# SR = experiment: In vitro antitumor activity against Leukemia SR cell lines by 6-day assay; assay type: functional; conditions: Homo sapiens, 144 h; how it was run: as §2
# Homo sapiens = experiment: In vitro concentration to reduce colony formation of human tumor xenografts to 30% of the control; assay type: functional
# How it was run: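 Clonogenic colony-formation assay using cells from 22 human tumor xenografts, tested at 0.1, 1.0 and 10 μg/mL; colony inhibition expressed as T/C, with T/C < 30% scored active; IC70 concentration reported.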
compound,measurement,setting,value
CC(=O)N(C(C)=O)c1ccc(-c2nc3ccccc3s2)cc1C,IC50,MCF7,> 10 µM
same,IC50,MDA-MB-468,> 10 µM
Nc1ccc(-c2nc3ccccc3s2)cc1Br,GI50,786-0,66.1 µM
same,GI50,A498,0.191 µM
same,GI50,A549,> 100 µM
same,GI50,ACHN,44.7 µM
same,GI50,CAKI-1,> 100 µM
same,GI50,CCRF-CEM,40.7 µM
same,GI50,BT-549,57.5 µM
same,GI50,COLO 205,< 0.01 µM
same,GI50,EKVX,81.3 µM
same,GI50,HCT-15,31.6 µM
same,GI50,HL-60,9.55 µM
same,GI50,HCT-116,< 0.01 µM
same,GI50,HCC 2998,< 0.01 µM
same,GI50,HT-29,24.5 µM
same,GI50,HOP-92,40.7 µM
same,GI50,IGROV-1,< 0.01 µM
same,GI50,KM12,69.2 µM
same,GI50,M14,64.6 µM
same,IC50,MCF7,< 0.001 µM
same,IC50,MDA-MB-468,< 0.001 µM
same,GI50,MDA-N,> 100 µM
same,GI50,MDA-MB-435,97.7 µM
same,GI50,MOLT-4,46.8 µM
same,GI50,OVCAR-8,43.7 µM
same,Mean log GI50,NCI [1],-5.01 M
same,Mean log GI50,NCI [2],-4.67 M
same,GI50,NCI-H23,28.8 µM
same,GI50,OVCAR-5,< 0.01 µM
same,GI50,RPMI-8226,> 100 µM
same,GI50,SNB-19,47.9 µM
same,GI50,SN12C,> 100 µM
same,GI50,SF-295,42.7 µM
same,GI50,SW-620,45.7 µM
same,GI50,SK-MEL-5,15.8 µM
same,GI50,SNB-75,> 100 µM
same,GI50,SK-OV-3,58.9 µM
same,GI50,SK-MEL-28,> 100 µM
same,GI50,TK-10,< 0.01 µM
same,GI50,UO-31,32.4 µM
same,GI50,UACC-257,< 0.01 µM
same,GI50,U-251,37.2 µM
same,GI50,UACC-62,< 0.01 µM
same,GI50,NCI-H322M,> 100 µM
same,GI50,RXF 393,40.7 µM
same,GI50,SF-268,34.7 µM
same,GI50,DU-145,> 100 µM
same,GI50,K562,> 100 µM
same,GI50,SR,47.9 µM
CC(=O)Nc1ccc(-c2nc3ccccc3[nH]2)cc1,IC50,MCF7,> 10 µM
same,IC50,MDA-MB-468,> 10 µM
CC(=O)Nc1ccc(-c2nc3ccccc3s2)cc1Br,IC50,MCF7,> 0.01 µM
same,IC50,MDA-MB-468,> 0.1 µM
same,Mean log GI50,NCI [2],-4.52 M
Nc1ccc(-c2nc3ccccc3s2)cc1I,Mean IC70,Homo sapiens,6.1 µg/mL
same,IC50,MCF7,< 0.001 µM
same,IC50,MDA-MB-468,< 0.001 µM
same,Mean log GI50,NCI [1],-5.12 M
same,Mean log GI50,NCI [2],-4.75 M
O=C(Nc1ccc(-c2nc3ccccc3s2)cc1)C(Cl)Cl,IC50,MCF7,> 0.1 µM
same,IC50,MDA-MB-468,> 0.1 µM
